Results taken from ChEMBL document CHEMBL1133628, “Nonnucleoside human cytomegalovirus inhibitors: synthesis and antiviral evaluation of (chlorophenylmethyl)benzothiadiazine dioxide derivatives” (J Med Chem, 2000).

Tested on: Human betaherpesvirus 5
Test: In vitro inhibition of HCMV (AD-169) plaque formation.
Assay type: functional, organism-based
Conditions: not given
Procedure, shortened: (§1)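 Confluent HEL fibroblasts infected with HCMV at 100 PFU of cell-free virus; after a 2-h adsorption, residual virus removed and cells incubated in MEM with 2% FCS containing serial 5-fold compound dilutions, in duplicate. Fixed with ethanol after 7 days at 37 °C, 5% CO2, then Giemsa-stained; cytopathic effect scored microscopically. IC50 read graphically from % cytopathicity; mean of two experiments.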

Compound	IC50 [µM]
O=C1c2ccccc2N(Cc2ccccc2)S(=O)(=O)N1Cc1ccc(Cl)cc1	3
Nc1ccn(C[C@@H](CO)OCP(=O)(O)O)c(=O)n1 [CIDOFOVIR]	0.58
O=C1c2ccccc2N(Cc2ccccc2)S(=O)(=O)N1Cc1ccccc1	10
O=C1c2ccccc2N(Cc2ccccc2Cl)S(=O)(=O)N1Cc1ccccc1Cl	> 50
O=C1c2ccccc2N(Cc2ccc(Cl)cc2)S(=O)(=O)N1Cc1ccc(Cl)cc1	3.2
O=C1c2ccccc2N(Cc2ccccc2Cl)S(=O)(=O)N1Cc1ccccc1	15
O=S1(=O)N=C(OCc2ccccc2)c2ccccc2N1Cc1ccccc1	7

Tested on: HEL
Test: Inhibition of cell growth in HEL cells.
Assay type: functional
Conditions: Homo sapiens
Procedure, shortened: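 HEL fibroblasts seeded at 5×10^3 cells/well and left to proliferate 24 h, then given compound dilutions in duplicate. Incubated 3 days at 37 °C, 5% CO2; cells counted with a Coulter counter. CC50 is the concentration reducing cell growth by 50%.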

Compound	CC50 [µM]
C#CCOCN1c2ccccc2C(=O)N(Cc2ccccc2)S1(=O)=O	> 140
Nc1nc2c(ncn2COCCO)c(=O)[nH]1 [ACYCLOVIR]	> 400
O=C1c2ccccc2N(Cc2ccccc2)S(=O)(=O)N1COCc1ccccc1	> 98
O=C1c2ccccc2N(Cc2ccccc2)S(=O)(=O)N1Cc1ccc(Cl)cc1	121
Nc1ccn(C[C@@H](CO)OCP(=O)(O)O)c(=O)n1 [CIDOFOVIR]	317
O=C1c2ccccc2N(Cc2ccccc2)S(=O)(=O)N1Cc1ccccc1	> 200
O=C1c2ccccc2N(Cc2ccccc2Cl)S(=O)(=O)N1Cc1ccccc1Cl	> 200
O=C1c2ccccc2N(Cc2ccc(Cl)cc2)S(=O)(=O)N1Cc1ccc(Cl)cc1	> 200
O=C1c2ccccc2N(Cc2ccccc2Cl)S(=O)(=O)N1Cc1ccccc1	88
O=S1(=O)N=C(OCc2ccccc2)c2ccccc2N1Cc1ccccc1	> 200

Tested on: not listed separately
Test: concentration required to reduce virus HCMV (AD-169)plaque formation by 50%
Assay type: functional, Homo sapiens
Conditions: not given
Procedure, shortened: (§2)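 Confluent HEL fibroblasts were infected with 100 PFU cell-free HCMV, and residual virus was removed after 2 h. Cells were kept in MEM with 2% FCS and compound dilutions spaced 5-fold, in duplicate, for 7 days at 37 °C in 5% CO2. They were ethanol-fixed and Giemsa-stained, and cytopathic effect was scored microscopically. IC50 was interpolated from plots as the mean of two experiments.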

Compound	EC50 [µM]
O=S1(=O)N=C(OCc2ccc(Cl)cc2)c2ccccc2N1Cc1ccc(Cl)cc1	> 50

Tested on: Human alphaherpesvirus 3
Test: In vitro inhibition of Thymidine Kinase-Varicella-Zoster Virus(OKA) plaque formation.
Assay type: functional, organism-based
Conditions: Human alphaherpesvirus 3, oka
Procedure, shortened: (§3)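 Confluent HEL fibroblasts infected with VZV at 20 PFU; after a 2-h adsorption, residual virus removed and cells incubated in MEM with 2% FCS containing serial 5-fold compound dilutions, in duplicate. Fixed with ethanol after 5 days at 37 °C, 5% CO2, then Giemsa-stained; plaques counted microscopically. IC50 read graphically from plaque number (% of control); mean of two independent experiments.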

Compound	IC50 [µM]
Nc1nc2c(ncn2COCCO)c(=O)[nH]1 [ACYCLOVIR]	4.53
O=C1c2ccccc2N(Cc2ccccc2)S(=O)(=O)N1COCc1ccccc1	> 12
O=C1c2ccccc2N(Cc2ccccc2)S(=O)(=O)N1Cc1ccc(Cl)cc1	2.6
O=C1c2ccccc2N(Cc2ccccc2)S(=O)(=O)N1Cc1ccccc1	7.4
O=C1c2ccccc2N(Cc2ccccc2Cl)S(=O)(=O)N1Cc1ccccc1Cl	> 50
O=C1c2ccccc2N(Cc2ccc(Cl)cc2)S(=O)(=O)N1Cc1ccc(Cl)cc1	3.6
O=C1c2ccccc2N(Cc2ccccc2Cl)S(=O)(=O)N1Cc1ccccc1	> 20
O=S1(=O)N=C(OCc2ccccc2)c2ccccc2N1Cc1ccccc1	> 50

Tested on: Human alphaherpesvirus 3
Test: In vitro inhibition of Thymidine Kinase deficient Varicella Zoster Virus (YS/R) plaque formation.
Assay type: functional, organism-based
Conditions: not given
Procedure, shortened: as §3

Compound	IC50 [µM]
C#CCOCN1c2ccccc2C(=O)N(Cc2ccccc2)S1(=O)=O	36
Nc1nc2c(ncn2COCCO)c(=O)[nH]1 [ACYCLOVIR]	63
O=C1c2ccccc2N(Cc2ccccc2)S(=O)(=O)N1Cc1ccc(Cl)cc1	2.6
O=C1c2ccccc2N(Cc2ccccc2)S(=O)(=O)N1Cc1ccccc1	6
O=C1c2ccccc2N(Cc2ccccc2Cl)S(=O)(=O)N1Cc1ccccc1Cl	5
O=C1c2ccccc2N(Cc2ccc(Cl)cc2)S(=O)(=O)N1Cc1ccc(Cl)cc1	2.4
O=C1c2ccccc2N(Cc2ccccc2Cl)S(=O)(=O)N1Cc1ccccc1	> 20
O=S1(=O)N=C(OCc2ccccc2)c2ccccc2N1Cc1ccccc1	20

Tested on: not listed separately
Test: concentration required to reduce CEM cell proliferation by 50%
Conditions: Homo sapiens

Compound	CC50 [µM]
O=S1(=O)N=C(OCc2ccc(Cl)cc2)c2ccccc2N1Cc1ccc(Cl)cc1	> 250

Tested on: CCRF-CEM
Test: In vitro inhibition of CEM cell proliferation.
Assay type: functional
Conditions: Homo sapiens
Procedure, shortened: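 CEM cell proliferation measured alongside the HIV assays; CC50 is the concentration reducing CEM cell proliferation by 50%.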

Compound	CC50 [µM]
C#CCOCN1c2ccccc2C(=O)N(Cc2ccccc2)S1(=O)=O	23
O=C1c2ccccc2N(Cc2ccccc2)S(=O)(=O)N1COCc1ccccc1	100
O=C1c2ccccc2N(Cc2ccccc2)S(=O)(=O)N1Cc1ccc(Cl)cc1	27.8
O=C1c2ccccc2N(Cc2ccccc2)S(=O)(=O)N1Cc1ccccc1	108
O=C1c2ccccc2N(Cc2ccccc2Cl)S(=O)(=O)N1Cc1ccccc1Cl	40.4
O=C1c2ccccc2N(Cc2ccc(Cl)cc2)S(=O)(=O)N1Cc1ccc(Cl)cc1	35.8
O=C1c2ccccc2N(Cc2ccccc2Cl)S(=O)(=O)N1Cc1ccccc1	27.9
O=S1(=O)N=C(OCc2ccccc2)c2ccccc2N1Cc1ccccc1	22.2

Tested on: Human alphaherpesvirus 3
Test: In vitro inhibition of Thymidine Kinase deficient Varicella Zoster Virus (07/1) plaque formation.
Assay type: functional, organism-based
Conditions: not given
Procedure, shortened: as §3

Compound	IC50 [µM]
Nc1nc2c(ncn2COCCO)c(=O)[nH]1 [ACYCLOVIR]	41
O=C1c2ccccc2N(Cc2ccccc2)S(=O)(=O)N1COCc1ccccc1	> 12
O=C1c2ccccc2N(Cc2ccccc2)S(=O)(=O)N1Cc1ccc(Cl)cc1	10
O=C1c2ccccc2N(Cc2ccccc2)S(=O)(=O)N1Cc1ccccc1	23
O=C1c2ccccc2N(Cc2ccccc2Cl)S(=O)(=O)N1Cc1ccccc1Cl	> 50
O=C1c2ccccc2N(Cc2ccc(Cl)cc2)S(=O)(=O)N1Cc1ccc(Cl)cc1	11
O=C1c2ccccc2N(Cc2ccccc2Cl)S(=O)(=O)N1Cc1ccccc1	> 20
O=S1(=O)N=C(OCc2ccccc2)c2ccccc2N1Cc1ccccc1	> 50

Tested on: Human immunodeficiency virus 2
Test: In vitro inhibition of HIV-2(ROD) cytopathicity in CEM cells.
Assay type: functional, organism-based
Conditions: Human immunodeficiency virus 2, CCRF-CEM
Procedure, shortened: (§4)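 CEM cells at 4×10^5 cells/mL infected with HIV-1 IIIB or HIV-2 ROD (stocks from MT-4 supernatants) at ~100 CCID50/mL, then immediately mixed with compound dilutions. Giant cell formation scored microscopically after 4 days; EC50 is the concentration inhibiting it by 50%. Triplicate assays.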

Compound	EC50 [µM]
C#CCOCN1c2ccccc2C(=O)N(Cc2ccccc2)S1(=O)=O	> 8
O=C1c2ccccc2N(Cc2ccccc2)S(=O)(=O)N1COCc1ccccc1	20
O=C1c2ccccc2N(Cc2ccccc2)S(=O)(=O)N1Cc1ccc(Cl)cc1	> 10
O=C1c2ccccc2N(Cc2ccccc2)S(=O)(=O)N1Cc1ccccc1	≥ 50
O=C1c2ccccc2N(Cc2ccccc2Cl)S(=O)(=O)N1Cc1ccccc1Cl	> 10
O=C1c2ccccc2N(Cc2ccc(Cl)cc2)S(=O)(=O)N1Cc1ccc(Cl)cc1	7.5
O=C1c2ccccc2N(Cc2ccccc2Cl)S(=O)(=O)N1Cc1ccccc1	> 10
O=S1(=O)N=C(OCc2ccccc2)c2ccccc2N1Cc1ccccc1	> 10

Tested on: not listed separately
Test: concentration required to reduce virus Human Cytomegalovirus (Davis)plaque formation by 50%
Assay type: functional
Conditions: not given
Procedure, shortened: as §2

Compound	EC50 [µM]
O=S1(=O)N=C(OCc2ccc(Cl)cc2)c2ccccc2N1Cc1ccc(Cl)cc1	> 50

Tested on: Human betaherpesvirus 5
Test: In vitro inhibition of HCMV (Davis) plaque formation.
Assay type: functional, organism-based
Conditions: not given
Procedure, shortened: as §1

Compound	IC50 [µM]
O=C1c2ccccc2N(Cc2ccccc2)S(=O)(=O)N1Cc1ccc(Cl)cc1	3.5
Nc1ccn(C[C@@H](CO)OCP(=O)(O)O)c(=O)n1 [CIDOFOVIR]	1.3
O=C1c2ccccc2N(Cc2ccccc2)S(=O)(=O)N1Cc1ccccc1	10
O=C1c2ccccc2N(Cc2ccccc2Cl)S(=O)(=O)N1Cc1ccccc1Cl	50
O=C1c2ccccc2N(Cc2ccc(Cl)cc2)S(=O)(=O)N1Cc1ccc(Cl)cc1	3.2
O=C1c2ccccc2N(Cc2ccccc2Cl)S(=O)(=O)N1Cc1ccccc1	12
O=S1(=O)N=C(OCc2ccccc2)c2ccccc2N1Cc1ccccc1	7

Tested on: HEL
Test: In vitro alteration in cell morphology in HEL cells.
Assay type: functional
Conditions: Homo sapiens
Procedure, shortened: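 Normal HEL cells exposed to compounds and examined microscopically; minimum cytotoxic concentration is the lowest giving a detectable change in cell morphology. Duplicate assays.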

Compound	MCC [µM]
C#CCOCN1c2ccccc2C(=O)N(Cc2ccccc2)S1(=O)=O	140
Nc1nc2c(ncn2COCCO)c(=O)[nH]1 [ACYCLOVIR]	> 150
O=C1c2ccccc2N(Cc2ccccc2)S(=O)(=O)N1COCc1ccccc1	49
O=C1c2ccccc2N(Cc2ccccc2)S(=O)(=O)N1Cc1ccc(Cl)cc1	20
Nc1ccn(C[C@@H](CO)OCP(=O)(O)O)c(=O)n1 [CIDOFOVIR]	> 159
O=C1c2ccccc2N(Cc2ccccc2)S(=O)(=O)N1Cc1ccccc1	> 50
O=C1c2ccccc2N(Cc2ccccc2Cl)S(=O)(=O)N1Cc1ccccc1Cl	> 20
O=C1c2ccccc2N(Cc2ccc(Cl)cc2)S(=O)(=O)N1Cc1ccc(Cl)cc1	> 50
O=C1c2ccccc2N(Cc2ccccc2Cl)S(=O)(=O)N1Cc1ccccc1	200
O=S1(=O)N=C(OCc2ccccc2)c2ccccc2N1Cc1ccccc1	200

Tested on: Human immunodeficiency virus 1
Test: In vitro inhibition of HIV-1(IIIB) cytopathicity in CEM cells.
Assay type: functional, organism-based
Conditions: Human immunodeficiency virus 1, CCRF-CEM
Procedure, shortened: as §4

Compound	EC50 [µM]
C#CCOCN1c2ccccc2C(=O)N(Cc2ccccc2)S1(=O)=O	> 8
O=C1c2ccccc2N(Cc2ccccc2)S(=O)(=O)N1COCc1ccccc1	15
O=C1c2ccccc2N(Cc2ccccc2)S(=O)(=O)N1Cc1ccc(Cl)cc1	5
O=C1c2ccccc2N(Cc2ccccc2)S(=O)(=O)N1Cc1ccccc1	25
O=C1c2ccccc2N(Cc2ccccc2Cl)S(=O)(=O)N1Cc1ccccc1Cl	15
O=C1c2ccccc2N(Cc2ccc(Cl)cc2)S(=O)(=O)N1Cc1ccc(Cl)cc1	> 10
O=C1c2ccccc2N(Cc2ccccc2Cl)S(=O)(=O)N1Cc1ccccc1	> 10
O=S1(=O)N=C(OCc2ccccc2)c2ccccc2N1Cc1ccccc1	> 10

Tested on: Human alphaherpesvirus 3
Test: In vitro inhibition of Thymidine Kinase-Varicella Zoster Virus(YS) plaque formation.
Assay type: functional, organism-based
Conditions: not given
Procedure, shortened: as §3

Compound	IC50 [µM]
Nc1nc2c(ncn2COCCO)c(=O)[nH]1 [ACYCLOVIR]	4.09
O=C1c2ccccc2N(Cc2ccccc2)S(=O)(=O)N1COCc1ccccc1	> 12
O=C1c2ccccc2N(Cc2ccccc2)S(=O)(=O)N1Cc1ccc(Cl)cc1	8.2
O=C1c2ccccc2N(Cc2ccccc2)S(=O)(=O)N1Cc1ccccc1	36
O=C1c2ccccc2N(Cc2ccccc2Cl)S(=O)(=O)N1Cc1ccccc1Cl	> 50
O=C1c2ccccc2N(Cc2ccc(Cl)cc2)S(=O)(=O)N1Cc1ccc(Cl)cc1	3.8
O=C1c2ccccc2N(Cc2ccccc2Cl)S(=O)(=O)N1Cc1ccccc1	> 20
O=S1(=O)N=C(OCc2ccccc2)c2ccccc2N1Cc1ccccc1	> 50
